Source: ChEMBL document CHEMBL1124425, “Alkylating partial muscarinic agonists related to oxotremorine. N-[4-[(2-haloethyl)methylamino]-2-butynyl]-5-methyl-2-pyrrolidones” (J Med Chem, 1989)

Tests used:
[1] = First order rate constant of compound was determined in 50 mM phosphate buffer (pH 7.4) at 37 degree celsius; type: ADME
Method in brief: (§1)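 Solvolysis in 50 mM phosphate buffer pH 7.4 at 37 °C. Halide release by argentometric titration. Aziridinium ion quantified by thiosulfate reaction and iodine back-titration. k1 and k2 obtained by unweighted Gauss-Newton nonlinear fit, with half-lives following from them.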

[2] = Rate constant for decay of compound was determined in 50 mM phosphate buffer (pH 7.4) at 37 degree celsius; type: ADME; method in brief: as §1
Rattus norvegicus = species on record: Rattus norvegicus; test: Rate constants of compound was determined at muscarinic receptor in the rat cerebral cortex; type: ADME
Method in brief: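 Rat cortex homogenate (25 mg wet tissue/mL, 50 mM phosphate pH 7.4), preincubated 10 min at 37 °C. Precyclized haloethylamines then added at 0.1 mM to 1 nM final for 30 min. Reaction stopped with thiosulfate (1.0 mM) and atropine (0.1 mM), and tissue washed four times. Residual binding of 0.4 nM [3H]QNB measured over 1 h at 37 °C. Rate equation fitted by unweighted nonlinear regression, using initial aziridinium concentration.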

[3] = Dissociation constant of compound was determined at muscarinic receptor in the rat cerebral cortex; type: tissue-based
Method in brief: (§2)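 Male Sprague-Dawley rat cerebral cortex homogenised in 50 mM phosphate buffer pH 7.4 and centrifuged at 30000g. Competition against 0.3 nM (-)-[3H]NMS with the aziridinium ions, 1 h at 0 °C, triplicates, five experiments. Nonspecific binding taken with 10 µM atropine. Two-site fit by unweighted nonlinear regression gave KH and KL, which were corrected for [3H]NMS occupancy.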

[4] = Percentage affinity of compound towards muscarinic receptor sites in the rat cerebral cortex; type: tissue-based; method in brief: as §2
[5] = Equilibrium binding parameters of compound was determined at muscarinic receptor in the rat cerebral cortex; type: tissue-based; method in brief: as §2
[6] = Ratio of binding constants KL to KH was determined; method in brief: as §2
[7] = Binding affinity of compound towards muscarinic receptor using radioligand [3H]NMS in the rat cerebral cortex; type: tissue-based; method in brief: as §2
[8] = Half life of compound was determined in 50 mM phosphate buffer (pH 7.4) at 37 degree celsius; type: ADME; method in brief: as §1
[9] = Acute toxicity of compound when injected intravenously in mice; type: organism-based; conditions: mouse, in vivo, iv
[10] = First order rate constant of compound was determined in 50 mM phosphate buffer (pH 7.4) at 24 degree celsius; type: ADME
Method in brief: (§3)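 Solvolysis in 50 mM phosphate buffer pH 7.4 at 24 °C. Halide release measured by argentometric titration. Aziridinium ion was reacted with thiosulfate, and the excess was back-titrated with iodine. k1 (cyclisation) and k2 (aziridinium decay) came from an unweighted Gauss-Newton fit of kinetic models.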

[11] = Rate constant for decay of compound was determined in 50 mM phosphate buffer (pH 7.4) at 24 degree celsius; type: ADME; method in brief: as §3

Compound | K1 [1] [min⁻¹] | K2 [2] [min⁻¹] | K3 (Rattus norvegicus) [min⁻¹] | KA [3] [µM] | Affinity [4] [%] | KH [5] [µM] | KL [5] [µM] | Ratio [6] | Ki [7] [nM] | T1/2 ([8]; buffer) [min] | half-life ([8]; phosphate buffer) [min] | LD50 [9] [µmol/kg] | K1 [10] [min⁻¹] | K2 [11] [min⁻¹]
CN(CC#CCN1CCCC1=O)CCBr | 0.85 | 0.04 | 0.062 | 0.35 | 16.5 | 0.001 | 0.47 | 466 |  |  |  |  |  | 
CC1CCC(=O)N1CC#CC[N+]1(C)CC1 (configuration not stated) |  |  |  |  |  |  |  |  | 53 |  |  |  |  | 
CC1CCC(=O)N1CC#CCN(C)CCCl (configuration not stated) | 0.025 | 0.045 | 0.091 | 0.058 |  |  |  |  |  | 15.3 | 27.7 | 396 |  | 
CC1CCC(=O)N1CC#CCN(C)CCBr (configuration not stated) | 0.89 | 0.06 | 0.096 | 0.035 | 14.2 | 0.001 | 0.071 | 71 |  |  |  | 81 | 0.18 | 0.0096
CN(CC#CCN1CCCC1=O)CCCl | 0.019 | 0.033 | 0.064 | 0.79 |  |  |  |  |  |  |  |  |  | 
C[N+]1(CC#CCN2CCCC2=O)CC1 |  |  |  |  |  |  |  |  | 330 |  |  |  |  | 
